This note sets out measurements from ChEMBL document CHEMBL2151001, “Indiacens A and B: prenyl indoles from the myxobacterium Sandaracinus amylolyticus” (2012).

≈ marks a conversion by molar mass, not a printed value. Bounds are passed on as bounds.

One may read the MIC as the least concentration at which growth counts as inhibited. A high value points to a less susceptible organism.

What all share (format): functional
For one assay, the system named is Escherichia coli. The assay can be described thus: Antimicrobial activity against Escherichia coli expressing mutant TOLC by serial dilution method.
For a further assay, the system named is Pimelobacter simplex. Put plainly: Antimicrobial activity against Nocardioides simplex by serial dilution method. The essentials:
(§1)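 MIC by serial dilution in 96-well plates. Test bacteria grown in EBS medium (0.5% peptone, 0.5% glucose, 0.1% meat extract, 0.1% yeast extract, 50 mM HEPES, pH 7.0) at 30 °C with shaking at 160 rpm.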

Assay [1] relates to Mycolicibacterium diernhoferi. Put plainly: Antimicrobial activity against Mycobacterium diernhoferi by serial dilution method. In short, it runs like this: as §1
In a further assay the test system is Stutzerimonas stutzeri. Put plainly: Antimicrobial activity against Pseudomonas stutzeri by serial dilution method. In short, it runs like this:
as §1

In another assay the test system is Mucor hiemalis. The assay can be described thus: Antimicrobial activity against Mucor hiemalis by serial dilution method. The essentials: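 Fungal MIC by serial dilution in 96-well plates. Organism cultivated in MYC medium (1.0% phytone peptone, 1.0% glucose, 1.19% HEPES, pH 7.0) at 30 °C, 160 rpm.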
The next assay concerns Mycobacterium lacticola. The assay can be described thus: Antimicrobial activity against Mycobacterium lacticola by serial dilution method. In short, it runs like this:
as §1

A short description of assay [2]: Antimicrobial activity against Arthrobacter rubellus by serial dilution method. In short, it runs like this: as §1
Assay [3] has as its system Chromobacterium violaceum. The assay can be described thus: Antimicrobial activity against Chromobacterium violaceum by serial dilution method. In short, it runs like this:
as §1

Consider `CC(/C=C/c1cccc2[nH]cc(C=O)c12)=C\Cl` [INDIACEN B], for which the MIC against Escherichia coli is 33 µg/mL (≈ 134 µM); against Pimelobacter simplex, 3.3 µg/mL (≈ 13.4 µM); in assay [1], greater than 33 µg/mL; in the assay with Stutzerimonas stutzeri, 33 µg/mL (≈ 134 µM); in the assay with Mucor hiemalis, 16.6 µg/mL (≈ 67.6 µM); in the assay on Mycobacterium lacticola, 33 µg/mL (≈ 134 µM). Further, the MIC in assay [2] came to 0.8 µg/mL (≈ 3.26 µM); in assay [3], 33 µg/mL (≈ 134 µM).
Turning to `C=C(C)/C=C/c1cccc2[nH]cc(C=O)c12` [INDIACEN A], the MIC with Escherichia coli is 16.6 µg/mL (≈ 78.6 µM); with Pimelobacter simplex, 8.3 µg/mL (≈ 39.3 µM); in assay [1] it was 16.6 µg/mL (≈ 78.6 µM); with Stutzerimonas stutzeri, greater than 33 µg/mL; against Mucor hiemalis, 16.6 µg/mL (≈ 78.6 µM); with Mycobacterium lacticola it was 16.6 µg/mL (≈ 78.6 µM). In addition, the MIC in assay [2] and in assay [3] was 16.6 µg/mL (≈ 78.6 µM) in each case.
